The values below come from publication PMC6396672 (OncoTargets and therapy, 2019).

Series [1] deals with MDR-related genes in MHCC97-H cells. Nature of the series: qPCR of MDR-related genes. Type of series: cell-based. The following applies: ARQ-197 at IC25 concentration. Put shortly: (§1)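 Total RNA from treated HCC cells was extracted and reverse transcribed. Target mRNAs were measured by real-time qPCR with gene-specific primers and normalised to β-actin mRNA. EMT targets were E-cadherin, N-cadherin and vimentin; MDR targets were CYP3A4, MDR-1 and UGT1A9.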

The subject of series [2] is MHCC97-H cells. Nature of the series: MTT assay, cell survival. The note with it: for IC50: Homo sapiens, MHCC97H. Type of series: cell-based. Put shortly:
(§2)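 Compounds were dissolved in DMSO and diluted in DMEM. Cells were treated at 0.01, 0.03, 0.1, 0.3, 1, 3 and 10 μmol/L, and viability was read by MTT. Inhibition rates were calculated, and IC25, IC50 and ICmax were derived by curve fitting.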

For series [3], the system named is ETS-1. Kind of series: Gene reporter luciferase assay EBS-Luc. Type of series: cell-based. The following applies: MHCC97-H cells, dose-dependent.
Series [4] deals with MHCC97-L cells. Kind of series: MTT assay, cell survival. Type of series: cell-based. The note with it: for IC50: MHCC97L. A digest of the protocol: as §2
(In general: Tetrazolium assays rely on reduction of a dye to a coloured formazan, in cell work by metabolically active cells.)

The subject of series [5] is EMT-related genes in MHCC97-H cells. Nature of the series: qPCR of EMT-related genes. Type of series: cell-based. The following applies: ARQ-197 at IC25 concentration. A digest of the protocol: as §1
The subject of series [6] is PXR. The note with it: MHCC97-H cells, dose-dependent.
The subject of series [7] is MHCC97-H tumors. Kind of series: In vivo antitumor effect, subcutaneous tumor model. The note with it: nude mice. A digest of the protocol:
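Nude (T-cell-deficient) mice, aged 4–6 weeks, were injected subcutaneously with 1×10^6 MHCC97-H cells per animal. Treatment started 3–4 days after injection: sorafenib 2 mg/kg given orally every 2 days, ten doses over 21 days. Mice were then harvested and tumour volumes or weights measured. Inhibition rates were calculated from tumour volume or weight.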

For series [8], the system named is L-02 cells. Nature of the series: MTT assay, cell survival. Type of series: cell-based. Put shortly: as §2
Series [9] concerns HepG2 cells. Nature of the series: MTT assay, cell survival. The following applies: for IC50: Homo sapiens. Type of series: cell-based. Put shortly: as §2
The subject of series [10] is LM-3 cells. Kind of series: MTT assay, cell survival. Type of series: cell-based. Put shortly: as §2
The nature of series [11]: Clearance of sorafenib in cultured cells by LC-MS/MS. The note with it: human, MHCC97-L cells (cultured HCC cells), Half-life of sorafenib (t1/2). In kind it is in vitro ADME. Put shortly: (§3)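 Cultured human HCC cells (with or without the co-treatment or siRNA named in the line) were exposed to sorafenib at 1 μmol/L for 12 hours, then harvested at set time points. Samples were extracted with acetonitrile, and the remaining sorafenib was quantified by LC-MS/MS. Half-life (t1/2) was calculated from the decline over time.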

The test system of series [12] is subcutaneous MHCC97-H tumors. Nature of the series: Clearance of sorafenib in subcutaneous tumor by LC-MS/MS. Type of series: in vivo, nude mice. The following applies: PXR siRNA +siRNA. A digest of the protocol:
(§4)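 Nude mice (T-cell deficient, 4–6 weeks) carried subcutaneous tumours grown from injected HCC cells; siRNA sequences were described in earlier work. Sorafenib solution was injected into the tumours, and tissue was harvested at set time points. Samples were extracted with acetonitrile, and residual sorafenib was quantified by LC-MS/MS. t1/2 was obtained by curve fitting.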

Series [13] is described as follows: Clearance of sorafenib in cultured cells by LC-MS/MS. Type of series: in vitro ADME. The note with it: human, MHCC97-H cells (cultured HCC cells), Half-life of sorafenib (t1/2). A digest of the protocol: as §3
Test in series [14]: as above
Type of series: in vitro ADME. The following applies: human, HepG2 cells (cultured HCC cells), Half-life of sorafenib (t1/2). Put shortly:
as §3

Test in series [15]: as above
In kind it is in vitro ADME. The note with it: human, LM-3 cells (cultured HCC cells), Half-life of sorafenib (t1/2), LM-3 cultured cells. Put shortly: as §3

Series [16] relates to subcutaneous LM-3 tumors. Nature of the series: Clearance of sorafenib in subcutaneous tumor by LC-MS/MS. In kind it is in vivo, nude mice. The following applies: LM-3 subcutaneous tumor, ETS-1 siRNA. Put shortly: as §4

Molecules are shown by their SMILES. Where two headings read alike, the source gives them in different places.

What is called IC50 is the point on the concentration scale where inhibition reaches its midpoint. In general, half-life refers to the time needed for the level to fall by half in the phase considered. Low values mean fast loss, high ones slow loss.

Regarding `O=C1NC(=O)[C@@H](c2cn3c4c(cccc24)CCC3)[C@@H]1c1c[nH]c2ccccc12` [ARQ-197], the “expression of Cyp3a4 (mRNA)” value in series [1] is recorded as “decreased”. Further, in series [1], the “expression of Mdr-1 (mRNA)” value is reported as “decreased”. Besides, in series [1], the “expression of Ugt1a9 (mRNA)” value is on record as “decreased”. Also, the IC50 in series [2] (read-out: IC50 values, MHCC97-H, MTT) came to 760 ± 220 nM; in series [4] (read-out: IC50 values, MHCC97-L, MTT), 4630 ± 930 nM; in series [8] (Homo sapiens, L02, read-out: IC50 values), 7590 ± 780 nM; in [9] (HepG2, read-out: IC50 values, HepG2, MTT), 1990 ± 470 nM; in [10] (LM3, read-out: IC50 values, LM-3, MTT), 670 ± 160 nM. Also, the IC25 values came to 90 ± 10 nM in series [2] (MHCC97-H, MTT); 1290 ± 520 nM in series [4] (MHCC97-L, MTT); 3440 ± 240 nM in [8] (L-02, MTT); 230 ± 70 nM in series [9] (HepG2, MTT); 80 ± 20 nM in series [10] (LM-3, MTT). In addition, the “ICmax values (maximum action concentration)” value in series [2] (MHCC97-H, MTT) amounted to 3.56 ± 0.65 µmol/L; in series [9] (HepG2, MTT), 9.55 ± 0.57 µmol/L; in series [10] (LM-3, MTT), 4.62 ± 0.80 µmol/L. Also, in series [3], the “luciferase activity of EBS-Luc reporter” value is “inhibited”. Further, the “expression of E-cadherin (mRNA)” value in series [5] is on record as “enhanced”. Besides, in series [5], the “expression of N-cadherin (mRNA)” value is “decreased”. Besides, the “expression of vimentin (mRNA)” value in [5] is given as “decreased”. In [6], the “luciferase activity of DR3-Luc reporter” value is on record as “inhibited”. In addition, the “effect of ARQ-197 on the antitumor effect of sorafenib in vivo” value in series [7] (3 mg/kg ARQ-197 + 2 mg/kg sorafenib compared to sorafenib alone, MHCC97-H tumors) was “significantly enhanced the antitumor effect of sorafenib”. For the same compound, the “subcutaneous growth of MHCC97-H tumors” value in [7] (3 mg/kg ARQ-197, oral, compared to vehicle controls) was “inhibited the subcutaneous growth of MHCC97-H tumors”.

For the compound `CNC(=O)c1cc(Oc2ccc(NC(=O)Nc3ccc(Cl)c(C(F)(F)F)c3)cc2)ccn1` [sorafenib], the concentration for half-maximal inhibition (IC50) in series [2] (read-out: IC50 values of sorafenib, MHCC97-H, solvent control) turned out to be 1390 ± 460 nM; in [4] (read-out: IC50 values of sorafenib, MHCC97-L, ARQ-197), 970 ± 390 nM; in series [4] (read-out: IC50 values of sorafenib, MHCC97-L, solvent control), 2730 ± 400 nM; in series [9] (HepG2, read-out: IC50 values of sorafenib, HepG2, solvent control) it was 1680 ± 420 nM; in series [10] (LM3, read-out: IC50 values of sorafenib, LM-3, solvent control), 1290 ± 250 nM. Moreover, the half-life at 1 μmol/L is 12.6 ± 0.18 h in [11] (ARQ-197); 10.2 ± 0.51 h in [11] (solvent control); 13.6 ± 0.65 h in [13] (ARQ-197); 13.8 ± 0.84 h in series [13] (ETS-1 siRNA); 13.5 ± 0.23 h in series [13] (ETS-1 siRNA +ARQ-197); 17.7 ± 0.91 h in [13] (PXR siRNA). Also, the half-life at 1 μmol/L in [13] (PXR siRNA +siRNA) is 17.6 ± 0.88 h; in series [13] (solvent control) it was 9.08 ± 0.43 h; in series [14] (ARQ-197), 12.5 ± 0.62 h; in [14] (solvent control), 9.62 ± 0.82 h; in series [15] (ARQ-197) it was 14.4 ± 0.67 h; in series [15] (ETS-1 siRNA), 15.6 ± 0.46 h. In addition, the half-life at 1 μmol/L was 15.2 ± 0.18 h in series [15] (ETS-1 siRNA +ARQ-197), 18 ± 0.25 h in series [15] (PXR siRNA), 18.4 ± 0.67 h in series [15] (PXR siRNA +siRNA) and 9.93 ± 0.57 h in series [15] (solvent control). In addition, the entries for the “Half-life of sorafenib (t1/2)” value in series [12] and in series [16] were 40.13 ± 0.83 h and 39.45 ± 0.74 h, respectively.
